Test results from ChEMBL document CHEMBL4699498 (J Med Chem, 2020).
Active and inactive are the calls of the source. The calls are words filed in the database; no cut-off is given here.

Tests used:
L02 = experiment: Cytotoxicity against human L02 cells assessed as reduction in cell viability incubated for 120 hrs by CCK-8 assay; type: cell-based; conditions: l02, 120 h
SW-620 = experiment: Potentiation of TMZ induced antitumor activity against SW-620 cells xenografted in Balb/c mouse assessed as tumor growth suppression at 10 mg/kg, po qd administered for 5 days; type: functional, organism-based; conditions: time 5.0 day
Summary of the method: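 Male BALB/c nude mice carried SW620 xenografts (6×10^6 cells s.c.), randomized at ~150 mm³ (6 per group). TMZ 50 mg/kg was given orally once daily on days 0-4, 45 min after the partner drug. Partners were 5 or 10 mg/kg intraperitoneally or 10 mg/kg by oral gavage, daily for 5 days. Vehicle was 5% DMSO/20% PEG400/10% Cremophor EL/65% saline. Tumor volume and body weight were recorded 2-3 times weekly.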

[1] = biological target: T1, Protein cereblon/Poly [ADP-ribose] polymerase 1 (Homo sapiens, UniProt P09874+Q96SW2); experiment: Protac activity at CRBN/PARP1 in human MDA-MB-436 cells assessed as induction of PARP1 degradation at 30 nM incubated for 24 hrs in presence of 0.1 to 1 uM PARP1 inhibitor olaparib by Western blot analysis
Target sequence in this assay (P09874 2-1014 limits assumed): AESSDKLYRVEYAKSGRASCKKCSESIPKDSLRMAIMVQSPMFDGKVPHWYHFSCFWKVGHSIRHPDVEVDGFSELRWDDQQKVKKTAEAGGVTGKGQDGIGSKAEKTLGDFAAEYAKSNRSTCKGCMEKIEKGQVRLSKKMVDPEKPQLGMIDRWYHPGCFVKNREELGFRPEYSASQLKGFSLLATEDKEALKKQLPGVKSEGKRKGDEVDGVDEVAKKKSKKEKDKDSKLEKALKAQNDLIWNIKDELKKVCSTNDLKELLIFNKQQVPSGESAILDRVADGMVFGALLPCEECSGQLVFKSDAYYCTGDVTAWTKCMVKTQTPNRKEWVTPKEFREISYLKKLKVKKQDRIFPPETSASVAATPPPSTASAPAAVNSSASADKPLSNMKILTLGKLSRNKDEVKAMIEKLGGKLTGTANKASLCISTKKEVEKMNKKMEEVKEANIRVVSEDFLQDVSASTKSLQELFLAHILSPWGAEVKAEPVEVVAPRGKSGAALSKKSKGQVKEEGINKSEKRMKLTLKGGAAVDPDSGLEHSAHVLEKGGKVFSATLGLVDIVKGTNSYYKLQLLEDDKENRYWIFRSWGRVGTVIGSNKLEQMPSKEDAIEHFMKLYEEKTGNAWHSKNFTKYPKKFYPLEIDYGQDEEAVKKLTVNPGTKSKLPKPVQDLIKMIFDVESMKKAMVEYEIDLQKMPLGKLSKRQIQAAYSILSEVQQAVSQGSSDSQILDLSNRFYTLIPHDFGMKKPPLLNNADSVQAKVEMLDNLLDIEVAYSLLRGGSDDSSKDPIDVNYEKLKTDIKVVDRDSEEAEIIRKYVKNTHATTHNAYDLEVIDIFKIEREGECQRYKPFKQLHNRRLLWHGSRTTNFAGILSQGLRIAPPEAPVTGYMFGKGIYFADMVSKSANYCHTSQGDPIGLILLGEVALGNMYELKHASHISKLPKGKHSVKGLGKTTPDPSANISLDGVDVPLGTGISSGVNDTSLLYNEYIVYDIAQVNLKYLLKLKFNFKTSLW
Target sequence in this assay (Q96SW2 whole entry partner): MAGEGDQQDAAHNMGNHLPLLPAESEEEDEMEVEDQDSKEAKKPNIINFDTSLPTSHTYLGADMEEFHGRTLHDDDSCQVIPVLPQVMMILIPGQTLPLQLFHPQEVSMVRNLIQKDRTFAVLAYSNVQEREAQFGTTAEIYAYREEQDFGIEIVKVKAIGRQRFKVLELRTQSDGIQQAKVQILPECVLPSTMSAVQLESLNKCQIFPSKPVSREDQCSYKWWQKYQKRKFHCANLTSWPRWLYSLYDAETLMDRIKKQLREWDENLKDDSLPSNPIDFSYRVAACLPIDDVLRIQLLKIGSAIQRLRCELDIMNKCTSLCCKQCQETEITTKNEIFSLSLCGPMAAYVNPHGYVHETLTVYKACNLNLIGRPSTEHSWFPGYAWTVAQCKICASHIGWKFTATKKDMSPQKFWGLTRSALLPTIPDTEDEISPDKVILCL

MCF-10A = experiment: Cytotoxicity against human MCF-10A cells assessed as reduction in cell viability incubated for 120 hrs by CCK-8 assay; type: cell-based
[2] = biological target: T1, Protein cereblon/Poly [ADP-ribose] polymerase 1; experiment: Protac activity at CRBN/PARP1 in human MDA-MB-436 cells assessed as induction of PARP1 degradation at 10 nM incubated for 24 hrs by Western blot analysis relative to control; type: cell-based
Summary of the method: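 MDA-MB-436 cells (RPMI-1640, 10% FBS) seeded 24 h, then exposed to compound at 1, 10, 100 and 1000 nM for 24 h. Lysates in RIPA with protease inhibitors, 20-30 µg protein by SDS-PAGE, PARP1 immunoblot with β-tubulin loading control; PARP1/β-tubulin ratio normalized to DMSO control set at 100.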
Target sequence in this assay (P09874 2-1014 limits assumed): as the sequence (P09874 2-1014 limits assumed) above
Target sequence in this assay (Q96SW2 whole entry partner): as the sequence (Q96SW2 whole entry partner) above

[3] = biological target: T1, Protein cereblon/Poly [ADP-ribose] polymerase 1; experiment: Protac activity at CRBN/PARP1 in human SW-620 cells assessed as induction of PARP1 degradation at 30 nM measured within 1 hr by Western blot analysis; type: cell-based; conditions: time hrs <=1
Summary of the method: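 Time course at 30 nM in MDA-MB-436 or SW620 cells; PARP1 immunoblotted at successive time points, β-tubulin as loading control.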
Target sequence in this assay (P09874 2-1014 limits assumed): as the sequence (P09874 2-1014 limits assumed) above
Target sequence in this assay (Q96SW2 whole entry partner): as the sequence (Q96SW2 whole entry partner) above

[4] = biological target: T1, Protein cereblon/Poly [ADP-ribose] polymerase 1; experiment: Protac activity at CRBN/PARP1 in human SW-620 cells assessed as induction of PARP1 degradation at 30 nM incubated for 24 hrs in presence of 0.1 to 1 uM CRBN ligand pomalidomide by Western blot analysis; type: cell-based
Target sequence in this assay (P09874 2-1014 limits assumed): as the sequence (P09874 2-1014 limits assumed) above
Target sequence in this assay (Q96SW2 whole entry partner): as the sequence (Q96SW2 whole entry partner) above

Mus musculus = experiment: Induction of PARP1 degradation in SW-620 cells xenografted Balb/c mouse at 25 mg/kg, ip at 1 to 24 hrs by Western blotting analysis; type: functional, organism-based; conditions: time hrs 1-24
Summary of the method: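 Male BALB/c nude mice carried subcutaneous SW620 xenografts (6×10^6 cells); at 200-300 mm³ they were randomized. A single 25 mg/kg intraperitoneal dose was given. Tumors were harvested at 1, 3, 6 and 24 h, and vehicle controls at 3 h. Tumors were frozen, ground in liquid nitrogen, and PARP1 was analysed by western blot against β-tubulin.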

[5] = Acute toxicity in Balb/c mouse assessed as lethality at 25 to 50 mg/kg, ip administered 5 times a week for 3 weeks; type: organism-based; conditions: in vivo, 504 h
Summary of the method: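 Male BALB/c nude mice (5–6 weeks) received 5×10^6 Capan-1 cells s.c. in the right armpit. At a mean tumour volume of about 150 mm³, mice were randomised by tumour volume and body weight, 6 per group. Dosing was i.p. in 5% DMSO/20% PEG400/10% Cremophor EL/65% saline, once daily five times per week for 3 weeks. Body weight was measured 2–3 times weekly.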

[6] = biological target: T1, Protein cereblon/Poly [ADP-ribose] polymerase 1; experiment: Protac activity at CRBN/PARP1 in human MDA-MB-436 cells assessed as reduction in PARP1 protein level at 0.01 to 10 uM incubated for 12 hrs by western blot analysis; type: cell-based; conditions: dose microM 0.01-10, time 12.0 hrs
Summary of the method: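 MDA-MB-436 or SW620 cells dosed at 1, 10, 100, 1000 nM and 10 µM for 12 h; PARP1 assessed by western blot of RIPA lysates (20-30 µg protein), β-tubulin as loading control.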
Target sequence in this assay (P09874 2-1014 limits assumed): as the sequence (P09874 2-1014 limits assumed) above
Target sequence in this assay (Q96SW2 whole entry partner): as the sequence (Q96SW2 whole entry partner) above

[7] = biological target: T1, Protein cereblon/Poly [ADP-ribose] polymerase 1; experiment: Protac activity at CRBN/PARP1 in human 22Rv1 cells assessed as induction of PARP1 degradation measured after 24 hrs by Western blot analysis; type: cell-based
Summary of the method: (§1)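 The cell line was treated 24 h across a concentration range. PARP1 was measured by western blot against β-tubulin. DC50 is the average of two biologically independent experiments.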
Target sequence in this assay (P09874 whole entry): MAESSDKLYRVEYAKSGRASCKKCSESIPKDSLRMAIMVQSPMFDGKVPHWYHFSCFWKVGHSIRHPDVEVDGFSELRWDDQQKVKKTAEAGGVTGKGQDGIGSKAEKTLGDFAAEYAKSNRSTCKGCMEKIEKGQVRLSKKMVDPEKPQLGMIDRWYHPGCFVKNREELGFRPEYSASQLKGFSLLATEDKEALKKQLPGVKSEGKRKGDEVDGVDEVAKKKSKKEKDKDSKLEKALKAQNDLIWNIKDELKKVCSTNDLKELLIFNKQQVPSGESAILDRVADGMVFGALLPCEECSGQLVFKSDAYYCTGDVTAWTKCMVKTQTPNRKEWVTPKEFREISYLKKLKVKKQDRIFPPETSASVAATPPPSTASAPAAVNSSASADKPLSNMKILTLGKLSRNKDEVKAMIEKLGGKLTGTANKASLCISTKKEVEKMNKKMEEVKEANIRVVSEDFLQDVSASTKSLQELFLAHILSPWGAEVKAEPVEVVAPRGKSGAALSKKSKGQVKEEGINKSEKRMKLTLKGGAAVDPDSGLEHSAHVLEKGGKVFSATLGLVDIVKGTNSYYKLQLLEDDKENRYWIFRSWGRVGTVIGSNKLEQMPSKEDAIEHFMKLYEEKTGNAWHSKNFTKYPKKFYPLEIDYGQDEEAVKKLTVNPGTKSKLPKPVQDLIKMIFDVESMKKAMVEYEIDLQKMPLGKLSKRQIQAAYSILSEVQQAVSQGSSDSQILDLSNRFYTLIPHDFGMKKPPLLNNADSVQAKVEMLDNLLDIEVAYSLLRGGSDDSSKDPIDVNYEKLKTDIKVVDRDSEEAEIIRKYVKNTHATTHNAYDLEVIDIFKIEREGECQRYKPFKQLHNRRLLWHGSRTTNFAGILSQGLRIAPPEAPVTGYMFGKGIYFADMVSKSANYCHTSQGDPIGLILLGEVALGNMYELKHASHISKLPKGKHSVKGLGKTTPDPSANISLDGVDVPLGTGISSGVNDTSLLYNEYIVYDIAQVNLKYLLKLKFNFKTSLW
Target sequence in this assay (Q96SW2 whole entry): as the sequence (Q96SW2 whole entry partner) above

[8] = AUCall in ICR mouse at 25 mg/kg, ip by LC-tandem mass spectrometry analysis; type: ADME, organism-based; design: dose 25 mg/kg; conditions: in vivo
Summary of the method: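 Female ICR mice (20-23 g, 6-7 weeks old, n = 3) received a single 25 mg/kg intraperitoneal dose formulated in 5% DMSO/15% Solutol HS15/80% D5W. Plasma was sampled at 0.5, 1, 2, 4, 6, 8 and 24 h and protein-precipitated with methanol. Compound was quantified by LC-MS/MS against a standard curve.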

CAPAN-1 = experiment: Antiproliferative activity against human CAPAN-1 cells assessed as cell growth inhibition incubated for 13 days by CCK-8 assay; type: functional, cell-based; conditions: CAPAN-1, 312 h
Summary of the method: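 Cells were sub-cultured at least twice and seeded for 24 h before dosing. Compounds came from 10 mM DMSO stocks, given as 10 points of 3-fold serial dilution starting at 10-20 μM. Incubation was about 7 days (Capan-1 13 days) at 37 °C, 5% CO2. Read-out was CCK-8 absorbance at 450 nm, as % growth versus DMSO wells (duplicate wells). IC50 was fitted by nonlinear regression; three independent experiments.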

[9] = biological target: T1, Protein cereblon/Poly [ADP-ribose] polymerase 1; experiment: Protac activity at CRBN/PARP1 in human MDA-MB-436 cells assessed as induction of PARP1 degradation at 30 nM incubated for 24 hrs in presence of proteasome inhibitor carfilzomib by Western blot analysis
Target sequence in this assay (P09874 2-1014 limits assumed): as the sequence (P09874 2-1014 limits assumed) above
Target sequence in this assay (Q96SW2 whole entry partner): as the sequence (Q96SW2 whole entry partner) above

[10] = biological target: T1, Protein cereblon/Poly [ADP-ribose] polymerase 1; experiment: Protac activity at CRBN/PARP1 in human HCC1937 cells assessed as induction of PARP1 degradation measured after 24 hrs by Western blot analysis; type: cell-based; summary of the method: as §1
Target sequence in this assay (P09874 whole entry): as the sequence (P09874 whole entry) above
Target sequence in this assay (Q96SW2 whole entry): as the sequence (Q96SW2 whole entry partner) above

[11] = Acute toxicity in Balb/c mouse xenografted with Capan1 cells assessed as mean weight loss at 50 mg/kg, ip qd administered for 5 days in presence of cisplatin measured on day 10 relative to control; type: organism-based; conditions: in vivo, 240 h, time 10 day
Summary of the method: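 Male BALB/c nude mice carried Capan-1 xenografts (5×10^6 cells s.c.), randomized at ~150 mm³ (6 per group). Treatment was 25 or 50 mg/kg intraperitoneally or 100 mg/kg by oral gavage, once daily on days 0-4. Cisplatin 6 mg/kg in saline was given intraperitoneally on day 2, 45 min after the partner drug. Tumor volume and body weight were measured 2-3 times weekly.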

[12] = biological target: T1, Protein cereblon/Poly [ADP-ribose] polymerase 1; experiment: Protac activity at CRBN/PARP1 in human HCC1937 cells assessed as induction of PARP1 degradation at 30 nM incubated for 1 to 24 hrs by Western blot analysis; type: cell-based; conditions: time hrs 1-24

O=C(CCCCCCCCCCC(=O)N1CCN(C(=O)c2cc(Cc3n[nH]c(=O)c4ccccc34)ccc2F)CC1)NCCNc1cccc2c1C(=O)N(C1CCC(=O)NC1=O)C2=O (configuration not stated)
Activity (L02): Non-Toxic
Activity (SW-620): Active
Activity [1]: inactive
Activity (MCF-10A): Non-Toxic
Activity [2]: > 99%
Activity [3]: Active
Activity [4]: inactive
Activity (Mus musculus): Active
Activity [5]: Non-Toxic
Activity [6]: Active
DC50 [7]: 512 pM
AUC [8]: 5320 ng·h/mL
IC50 (CAPAN-1): 56000 pM
Activity [9]: inactive
DC50 [10]: 384 pM
Activity [11]: 12%
Activity [12]: Active
